From ChEMBL document CHEMBL4152356, “Amphipathic sulfonamidobenzamides mimicking small antimicrobial marine natural products; investigation of antibacterial and anti-biofilm activity against antibiotic resistant clinical isolates” (Bioorg Med Chem, 2018)
The source made the active and inactive calls.

Legend:
Staphylococcus aureus [1] = assay: Antibacterial activity against Staphylococcus aureus ATCC 9144 after 48 hrs by microdilution method; type: functional; conditions: ATCC 9144, 48 h
How it was run: (§1)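 Broth microdilution (CLSI M07-A9, modified) in Mueller-Hinton broth; inoculum about 2.5-3 × 10^4 cells/ml mixed 1:1 with serial compound dilutions. Stock solutions in up to 100% DMSO, final DMSO ≤1%. Incubated 35 °C for 48 h.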

[2] = system: Staphylococcus epidermidis; assay: Antibacterial activity against methicillin resistant Staphylococcus epidermidis RP62A ATCC 35984/CCUG 31568 after 48 hrs by microdilution method; type: functional; conditions: RP62A ATCC 35984/CCUG 31568, 48 h
How it was run: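 Broth microdilution (modified CLSI M07-A9) against the MRSE reference strain. Inoculum of about 2.5-3 × 10^4 cells/ml in Mueller-Hinton broth mixed 1:1 with serial compound dilutions; final DMSO ≤1%. Incubated 35 °C, 48 h.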

Bacillus subtilis [3] = assay: Antibacterial activity against Bacillus subtilis 168 ATCC 23857 after 48 hrs by microdilution method; type: functional; conditions: subsp. subtilis str. 168 ATCC 23857, 48 h; how it was run: as §1
[4] = system: Corynebacterium glutamicum; assay: Antibacterial activity against Corynebacterium glutamicum ATCC 13032 after 48 hrs by microdilution method; type: functional; conditions: ATCC 13032, 48 h; how it was run: as §1
Escherichia coli [5] = assay: Antibacterial activity against Escherichia coli ATCC 25922 after 48 hrs by microdilution method; type: functional; conditions: ATCC 25922, 48 h; how it was run: as §1
Pseudomonas aeruginosa [6] = assay: Antibacterial activity against Pseudomonas aeruginosa PAO1 DSM 19880 ATCC 15692 after 48 hrs by microdilution method; type: functional; conditions: PAO1 DSM 19880 ATCC 15692, 48 h; how it was run: as §1
Erythrocyte = assay: Hemolytic activity against human RBC measured after 1 hr; type: cell-based
How it was run: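 Washed human RBCs from a healthy donor (heparinized) at 10% in PBS pH 7.4, mixed 9:1 with serial compound dilutions, 37 °C for 1 h. Baseline set by 0.5% DMSO in 50% PBS, 100% lysis by 0.05% Triton X-100. EC50 is the concentration giving 50% lysis.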

MRC5 = assay: Cytotoxicity against human MRC5 cells after 72 hrs by MTS assay; type: cell-based; conditions: MRC5, 72 h
How it was run: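 MRC-5 lung fibroblasts in DMEM with 10% FBS, 37 °C, 5% CO2; seeded at 4000 cells/well, adhered 24 h, medium replaced. Two-fold dilutions up to 100 µg/ml for 72 h, then MTS for 1 h and absorbance at 485 nm. Controls were 1% DMSO (negative) and 0.5% Triton X-100 (positive). EC50 is the concentration giving 50% inhibition of survival.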

[7] = Selectivity index, ratio of EC50 for human RBC to MIC for methicillin resistant Staphylococcus epidermidis RP62A ATCC 35984/CCUG 31568; type: toxicity; conditions: human red blood cells (RBC), read-out: Selectivity Index
How it was run: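 SI = hemolytic EC50 / MRSE MIC. Hemolysis: washed human RBCs (heparinized blood, healthy adult donor) at 10% in PBS pH 7.4, mixed 9:1 with serial compound dilutions, 37 °C for 1 h. 0.05% Triton X-100 set 100% lysis, 0.5% DMSO set baseline. MIC from MHB microdilution, 35 °C, […].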

Staphylococcus aureus [8] = assay: Antibacterial activity against Staphylococcus aureus clinical isolates after 24 hrs by microdilution method; type: functional
How it was run: (§2)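 Clinical isolate screen by broth microdilution with about 1-1.2 × 10^6 cells/ml and 24 h incubation. MIC is the lowest concentration with no growth. For isolate collections, MIC90 is the MIC inhibiting ≥90% of isolates. Multidrug resistance was defined as resistance to at least […] antimicrobial class.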

Enterococcus sp. = assay: Antibacterial activity against Enterococcus sp. clinical isolates after 24 hrs by microdilution method; type: functional; how it was run: as §2
Escherichia coli [9] = assay: Antibacterial activity against Escherichia coli clinical isolates after 24 hrs by microdilution method; type: functional; how it was run: as §2
Pseudomonas aeruginosa [10] = assay: Antibacterial activity against Pseudomonas aeruginosa clinical isolates after 24 hrs by microdilution method; type: functional; how it was run: as §2
Klebsiella pneumoniae = assay: Antibacterial activity against Klebsiella pneumoniae clinical isolates after 24 hrs by microdilution method; type: functional; how it was run: as §2
[11] = system: Staphylococcus epidermidis; assay: Antibiofilm activity against Staphylococcus epidermidis RP62A ATCC 35984/CCUG 31568 incubated for 24 +/- 2 hrs by crystal violet staining based assay; type: functional
How it was run: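 Mature S. epidermidis RP62A biofilms: filtered overnight TSB culture adjusted to 2 McFarland, diluted in TSB with 1% glucose to about 6 × 10^6 CFU/ml, grown 24 ± 2 h at 37 °C static, then PBS-washed. Compounds in 50% TSBglu added for 24 ± 2 h at 37 °C. Biomass given as % of untreated control; ≥90% eradication threshold. Compounds tested at 2x, 5x and 10x MIC, 4-8 parallels on 2-3 plates, highest and lowest values excluded.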

Bacillus subtilis [12] = assay: Induction of membrane disruption in Bacillus subtilis 168 expressing luciferase at 12.5 ug/ml measured up to 60 secs by luminescence assay; type: functional, organism-based; conditions: subsp. subtilis str. 168
How it was run: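 Luminescence followed up to […]. Fold induction is maximal luminescence relative to chlorhexidine control (31 or 20 µg/ml). Mean ± SD of two experiments.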

[13] = Solubility of the compound in PBS

Row | Compound | MIC (Staphylococcus aureus [1]) | MIC [2] | MIC (Bacillus subtilis [3]) | MIC [4] | MIC (Escherichia coli [5]) | MIC (Pseudomonas aeruginosa [6]) | EC50 (Erythrocyte) | EC50 (MRC5) | selectivity ratio [7] | MIC (Staphylococcus aureus [8]) | MIC (Enterococcus sp.) | MIC (Escherichia coli [9]) | MIC (Pseudomonas aeruginosa [10]) | MIC (Klebsiella pneumoniae) | MBIC=>90 [11] | Activity (Bacillus subtilis [12]) | solubility [13]
1 | CN(c1cccc(C(=O)NCCNC(=N)N)c1)S(=O)(=O)c1cc(C(C)(C)C)cc(C(C)(C)C)c1.Cl | 4 µg/mL | 4 µg/mL | 4 µg/mL | 2 µg/mL | 32 µg/mL | 32 µg/mL | 95 µg/mL | 91 µg/mL | 24 | 8 µg/mL | 16 µg/mL | 32 µg/mL | 32 µg/mL | 64 µg/mL | 40 µg/mL | Active | –
2 | Cl.N=C(N)NCCNC(=O)c1ccc(NS(=O)(=O)c2ccc3ccccc3c2)cc1 | 64 µg/mL | 32 µg/mL | 64 µg/mL | 32 µg/mL | > 128 µg/mL | > 128 µg/mL | > 128 µg/mL | > 100 µg/mL | > 4 | 128 µg/mL | > 128 µg/mL | > 128 µg/mL | > 128 µg/mL | > 128 µg/mL | 160 µg/mL | – | –
3 | CC(C)(C)c1cc(C(C)(C)C)cc(S(=O)(=O)Nc2ccc(CC(=O)NCCNC(=N)N)cc2)c1.Cl | 16 µg/mL | 8 µg/mL | 8 µg/mL | 8 µg/mL | 64 µg/mL | 64 µg/mL | 101 µg/mL | 55 µg/mL | 13 | 16 µg/mL | 32 µg/mL | 64 µg/mL | 64 µg/mL | 128 µg/mL | 40 µg/mL | – | –
4 | CC(C)(C)c1cc(C(C)(C)C)cc(S(=O)(=O)NCCCCNC(=N)N)c1.Cl | 8 µg/mL | 8 µg/mL | 16 µg/mL | 4 µg/mL | 64 µg/mL | 64 µg/mL | 110 µg/mL | 42 µg/mL | 14 | 16 µg/mL | 32 µg/mL | 128 µg/mL | 64 µg/mL | 128 µg/mL | 40 µg/mL | – | –
5 | Cc1cc(C(=O)NCCNC(=N)N)ccc1NS(=O)(=O)c1cc(C(C)(C)C)cc(C(C)(C)C)c1.Cl | 8 µg/mL | 4 µg/mL | 8 µg/mL | 4 µg/mL | 32 µg/mL | > 128 µg/mL | 104 µg/mL | 56 µg/mL | 26 | 8 µg/mL | 32 µg/mL | 64 µg/mL | 64 µg/mL | > 128 µg/mL | 40 µg/mL | – | –
6 | CC(C)(C)c1cc(C(C)(C)C)cc(S(=O)(=O)NCc2ccc(C(=O)NCCNC(=N)N)cc2)c1.Cl | 16 µg/mL | 8 µg/mL | 8 µg/mL | 4 µg/mL | 32 µg/mL | 32 µg/mL | 113 µg/mL | > 100 µg/mL | 14 | 16 µg/mL | 64 µg/mL | 128 µg/mL | 64 µg/mL | 128 µg/mL | 80 µg/mL | – | –
7 | CN(c1ccc(C(=O)NCCNC(=N)N)cc1)S(=O)(=O)c1cc(C(C)(C)C)cc(C(C)(C)C)c1.Cl | 4 µg/mL | 4 µg/mL | 4 µg/mL | 2 µg/mL | 32 µg/mL | 16 µg/mL | 45 µg/mL | 36 µg/mL | 11 | 4 µg/mL | 32 µg/mL | 32 µg/mL | 16 µg/mL | 64 µg/mL | 40 µg/mL | – | –
8 | COc1c(C(C)(C)C)cc(S(=O)(=O)Nc2ccc(C(=O)NCCNC(=N)N)cc2)cc1C(C)(C)C.Cl | 4 µg/mL | 4 µg/mL | 4 µg/mL | 4 µg/mL | 32 µg/mL | 64 µg/mL | 64 µg/mL | > 100 µg/mL | 16 | 8 µg/mL | 64 µg/mL | > 128 µg/mL | 32 µg/mL | > 128 µg/mL | 40 µg/mL | – | > 64 µg/mL
9 | CC(C)(C)c1cc(C(C)(C)C)cc(S(=O)(=O)N2CCC(C(=O)NCCNC(=N)N)CC2)c1.Cl | 16 µg/mL | 16 µg/mL | 16 µg/mL | 4 µg/mL | 64 µg/mL | 128 µg/mL | 124 µg/mL | > 100 µg/mL | 8 | – | – | – | – | – | 80 µg/mL | – | –
10 | CC(C)(C)c1cc(C(C)(C)C)cc(S(=O)(=O)Nc2ccc(C(=O)NCCNC(=N)N)cc2)c1.Cl | 4 µg/mL | 4 µg/mL | 8 µg/mL | 4 µg/mL | 32 µg/mL | 64 µg/mL | 64 µg/mL | > 100 µg/mL | 16 | 8 µg/mL | 32 µg/mL | > 128 µg/mL | > 128 µg/mL | > 128 µg/mL | 40 µg/mL | – | > 64 µg/mL
11 | CC(C)(C)c1cc(C(C)(C)C)cc(S(=O)(=O)Nc2cc3ccccc3cc2C(=O)NCCN)c1.Cl | 4 µg/mL | 4 µg/mL | 4 µg/mL | 2 µg/mL | 8 µg/mL | 32 µg/mL | 21 µg/mL | 22 µg/mL | 5 | 8 µg/mL | 8 µg/mL | 32 µg/mL | 32 µg/mL | 128 µg/mL | – | – | –
12 | Cl.N=C(N)NCCNC(=O)c1ccc(NS(=O)(=O)c2cc(C(F)(F)F)cc(C(F)(F)F)c2)cc1 | > 128 µg/mL | > 128 µg/mL | > 128 µg/mL | > 128 µg/mL | > 128 µg/mL | > 128 µg/mL | 64 µg/mL | > 100 µg/mL | – | – | – | – | – | – | – | – | > 64 µg/mL
13 | CC(C)(C)c1cc(C(C)(C)C)cc(S(=O)(=O)Nc2cccc(C(=O)NCCNC(=N)N)c2)c1.Cl | 8 µg/mL | 8 µg/mL | 8 µg/mL | 4 µg/mL | 32 µg/mL | 32 µg/mL | 92 µg/mL | > 100 µg/mL | 12 | 8 µg/mL | 32 µg/mL | 64 µg/mL | 64 µg/mL | 128 µg/mL | 40 µg/mL | – | –
